This note sets out measurements from ChEMBL document CHEMBL1152657, “1-(2-((Z)-6-(2-(Trifluoromethyl)phenyl)hexa-3-en-1,5-diynyl)phenyl)piperidin-2-one as a new potent apoptosis agent” (2009).

For assay [1], the system named is K562. Put plainly: Cell cycle arrest in human K562 cells assessed as accumulation at G1 phase at 50 uM after 24 hrs by flow cytometry. The class given is functional. Put shortly:
(§1)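 K-562 cells (RPMI 1640, 10% fetal calf serum, 37 °C, 5% CO2) were exposed for 24 h, then fixed in ice-cold 70% ethanol for 30 min. They were treated with RNase A (1 mg/ml, 37 °C, 30 min) and stained with propidium iodide and Triton X-100 solution for 30 min in the dark. DNA content was read on 10,000 events by flow cytometry, and the sub-G1 region was gated as apoptotic.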
A general note: A flow cytometer gives signals particle by particle.

Assay [2] has as its system K562. Put plainly: Cell cycle arrest in human K562 cells assessed as apoptotic cells at 50 uM after 24 hrs by flow cytometry. The class given is functional. The essentials: as §1
Assay [3] concerns K562. Put plainly: Induction of apoptosis in human K562 cells assessed as increase in caspase-9 activity at 25 uM by colorimetric assay. Format: functional, cell-based. The essentials:
(§2)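 Treated K-562 cells (1×10^6 cells/ml) were PBS-washed and lysed on ice for 10 min, and the cytosolic supernatant was cleared at 18,000 g. Protein was measured by BCA. Lysate protein was incubated with caspase-specific colorigenic substrate in 2X reaction buffer with 10 mM DTT at 37 °C for 1 h, and absorbance was read at 405 nm.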

The test system of assay [4] is K562. Put plainly: Cell cycle arrest in human K562 cells assessed as accumulation at G2/M phase at 50 uM after 24 hrs by flow cytometry. The class given is functional. Put shortly: as §1
Assay [5] concerns K562. Put plainly: Cell cycle arrest in human K562 cells assessed as accumulation at S phase at 50 uM after 24 hrs by flow cytometry. Format: functional. The essentials: as §1
For assay [6], the system named is K562. In words: Induction of apoptosis in human K562 cells assessed as increase in caspase-3 activity by colorimetric assay. Format: functional, cell-based. The essentials: as §2
Another assay relates to HeLa. Put plainly: Induction of microtubule depolymerization in human HeLa cells at 50 uM after 2 hrs by immunocytochemistry. The class given is functional, cell-based. The essentials:
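HeLa cells were grown 24 h on coverslips, then treated at 37 °C. They were fixed in 4% paraformaldehyde for 5 min and permeabilized with 0.5% Triton X-100. After blocking with 5% goat serum/1% BSA, cells were stained with anti-ninein and anti-tubulin (45 min, 37 °C), then Alexa-conjugated secondaries and DAPI. Imaging was by confocal microscopy with a 100x objective.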

Assay [7] relates to K562. Put plainly: Induction of apoptosis in human K562 cells assessed as increase in caspase-9 activity at 50 uM by colorimetric assay. The class given is functional, cell-based. The essentials:
as §2

A further assay deals with CCRF-CEM. Put plainly: Growth inhibition of human CCRF-CEM cells. The class given is functional. Put shortly: (§3)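 Tested in the NCI in vitro antitumor screening protocol on human tumor lines. The value is the concentration giving 50% reduction in cell growth.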
The test system of assay [8] is K562. In words: Cell cycle arrest in human K562 cells assessed as accumulation at G0/G1 phase at 10 uM after 24 hrs by flow cytometry. The class given is functional. Put shortly: as §1
For assay [9], the system named is K562. In words: Cell cycle arrest in human K562 cells assessed as accumulation at G2/M phase at 10 uM after 24 hrs by flow cytometry. Format: functional. The essentials:
as §1

Another assay has as its system DU-145. Put plainly: Growth inhibition of human DU145 cells. The class given is functional. The essentials:
as §3

Assay [10] concerns K562. Put plainly: Cell cycle arrest in human K562 cells assessed as accumulation at S phase at 10 uM after 24 hrs by flow cytometry. The class given is functional. Put shortly: as §1
Assay [11] has as its system K562. Put plainly: Growth inhibition of human K562 cells. Format: functional. The essentials:
as §3

For assay [12], the system named is K562. In words: Cell cycle arrest in human K562 cells assessed as accumulation at SubG1 phase at 50 uM after 24 hrs by flow cytometry. The class given is functional. The essentials:
as §1

Assay [13] relates to K562. Put plainly: Cell cycle arrest in human K562 cells assessed as accumulation at SubG1 phase at 10 uM after 24 hrs by flow cytometry. Format: functional. The essentials: as §1
The next assay deals with M14. In words: Growth inhibition of human M14 cells. The class given is functional. Put shortly:
as §3

The next assay deals with HOP-62. Put plainly: Growth inhibition of human HOP62 cells. Format: functional. Put shortly: as §3
Another assay concerns OVCAR-3. Put plainly: Growth inhibition of human OVCAR-3 cells. The class given is functional. The essentials:
as §3

Another assay concerns HCT-15. Put plainly: Growth inhibition of human HCT15 cells. Format: functional. Put shortly:
as §3

For a further assay, the system named is MDA-MB-231. In words: Growth inhibition of human MDA-MB-231 cells. Format: functional. Put shortly:
as §3

Assay [14] relates to K562. Put plainly: Cell cycle arrest in human K562 cells assessed as accumulation at G0/G1 phase at 50 uM after 24 hrs by flow cytometry. The class given is functional. Put shortly: as §1
For the next assay, the system named is HCC 2998. Put plainly: Growth inhibition of human HCC2998 cells. The class given is functional. The essentials:
as §3

Another assay relates to UACC-62. Put plainly: Growth inhibition of human UACC62 cells. The class given is functional. The essentials:
as §3

The next assay concerns ACHN. In words: Growth inhibition of human ACHN cells. The class given is functional. The essentials: as §3
The subject of another assay is MDA-MB-435. Put plainly: Growth inhibition of human MDA-MB-435 cells. Format: functional. The essentials:
as §3

The test system of the next assay is SNB-75. Put plainly: Growth inhibition of human SNB75 cells. The class given is functional. Put shortly:
as §3

The test system of assay [15] is K562. Put plainly: Induction of apoptosis in human K562 cells assessed as down-regulation of Bcl2 protein level after 24 hrs by Western blot. Format: functional, cell-based. Put shortly: (§4)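 Cells were dosed at several concentrations for 24 h and lysed in Tris-HCl pH 7.5 NP-40 buffer with phosphatase inhibitors. Equal protein was run on SDS-PAGE and transferred to PVDF. Membranes were blocked with 5% nonfat milk in TBST for 1 h, then immunoblotted.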

Assay [16] deals with K562. In words: Induction of apoptosis in human K562 cells assessed as upregulation of Bax protein level after 24 hrs by Western blot. Format: functional, cell-based. Put shortly: as §4
On the technique in general: Immunoblotting shows a protein as a band on a membrane.

The subject of assay [17] is K562. Put plainly: Induction of apoptosis in human K562 cells assessed as cytochrome-C release after 24 hrs by Western blot. The class given is functional, cell-based. The essentials: as §4
Assay [18] relates to K562. In words: Induction of apoptosis in human K562 cells assessed as PARP cleavage after 24 hrs by Western blot. The class given is functional, cell-based. Put shortly:
as §4

The subject of assay [19] is K562. Put plainly: Induction of apoptosis in human K562 cells assessed as downregulation of XIAP protein level after 24 hrs by Western blot. Format: functional, cell-based. Put shortly:
as §4

Activity calls are given as the source filed them. No cut-off for these calls is given here.

For the compound `Nc1ccccc1C#C/C=C\C#Cc1ccccc1C(F)(F)F`, the Activity is 6.7% in the assay on K562 [1]; 19.4% with K562 [2]; 73.9% in the assay on K562 [4]; 19.3% with K562 [5]; “Dose-dependent effect” in the assay on K562 [6]. The result in the assay with K562 [3], with HeLa and in the assay on K562 [7] was Active.
With `CCC(=O)Nc1ccccc1C#C/C=C\C#Cc1ccccc1C(F)(F)F`, the GI50 was 2.75 µM with CCRF-CEM; 40.5 µM in the assay on DU-145; 6.36 µM in the assay on K562 [11]; 12 µM in the assay with M14; 10 µM with HOP-62; 8.87 µM in the assay on OVCAR-3. The GI50 was determined as 4.27 µM in the assay on HCT-15; 7.92 µM in the assay with MDA-MB-231; 5.08 µM in the assay with HCC 2998; 4.04 µM in the assay on UACC-62; 30.1 µM with ACHN; 1.92 µM in the assay on MDA-MB-435. The compound also yielded a GI50 in the assay on SNB-75 of 4.76 µM. In addition, the Activity in the assay with K562 [8] is on record as 14.6%; in the assay on K562 [9], 33.5%; with K562 [10], 51.9%; with K562 [4] it was 82.7%; in the assay with K562 [5], 16.1%; in the assay with K562 [12], 26.11%. Further, the figures for the Activity with K562 [13] and in the assay on K562 [14] were 15.3% and 1.2%, respectively.
As to `O=C1CCCCN1c1ccccc1C#C/C=C\C#Cc1ccccc1C(F)(F)F`, the Activity with K562 [1] was 27.7%; in the assay with K562 [8], 8.9%; in the assay on K562 [2] it was 51%; with K562 [9], 78.3%; with K562 [10], 12.9%; with K562 [15] it was “Dose-dependent effect”. The Activity in the assay on K562 [4] is 59.7%; in the assay on K562 [5] it was 0%; in the assay on K562 [12], 31.57%; in the assay on K562 [13], 23.9%; with K562 [6], “Dose-dependent effect”; in the assay with K562 [16], “Dose-dependent effect”. For the same compound, the Activity result in the assay on K562 [17] is “Dose-dependent effect”; in the assay with K562 [14] it was 40.3%; in the assay with K562 [19] it was “Dose-dependent effect”. Also, the GI50 stood at 1.56 µM in the assay with CCRF-CEM; 1.68 µM with DU-145; 8.56 µM in the assay with K562 [11]; 0.9 µM with M14; 0.89 µM in the assay on HOP-62; 0.87 µM in the assay with OVCAR-3. Further, the GI50 in the assay with HCT-15 is 1.53 µM; with MDA-MB-231 it was 1.16 µM; in the assay on HCC 2998 it was 0.95 µM; in the assay with UACC-62, 1.44 µM; with ACHN, 2.67 µM; in the assay on MDA-MB-435, 0.6 µM. This compound also yielded a GI50 in the assay with SNB-75 of 1.61 µM. Also, the outcome in the assay on K562 [3], with K562 [18], with HeLa and in the assay on K562 [7] was Active.
As for `CSc1ccccc1C#C/C=C\C#Cc1ccccc1N1CCCC1=O`, the GI50 amounted to 0.21 µM with CCRF-CEM; 10.1 µM in the assay with DU-145; 0.44 µM in the assay on K562 [11]; 3 µM in the assay with M14; 5.02 µM in the assay with HOP-62; 1.03 µM with OVCAR-3. For the same compound, the concentration for 50% growth inhibition (GI50) with HCT-15 was 1.53 µM; in the assay with MDA-MB-231, 1.19 µM; in the assay with HCC 2998, 1.32 µM; in the assay on UACC-62, 1.44 µM; in the assay on ACHN, 10.5 µM; in the assay on MDA-MB-435, 0.9 µM. The GI50 in the assay with SNB-75 was determined as 2.34 µM. The Activity came to 49.3% in the assay on K562 [8]; 51.7% with K562 [9]; 0% in the assay with K562 [10]; 69.4% in the assay on K562 [4]; 22.9% in the assay on K562 [5]; 17.79% in the assay on K562 [12]. For the same compound, the Activity with K562 [13] stood at 15.39%; in the assay with K562 [14] it was 7.7%.
Take `CCC(=O)Nc1ccccc1C#C/C=C\C#Cc1ccccc1SC`: the GI50 in the assay on CCRF-CEM is 0.79 µM; in the assay with DU-145, 1.93 µM; in the assay with K562 [11], 2.29 µM; in the assay on M14, 1.79 µM; with HOP-62, 2.52 µM; with OVCAR-3 it was 1.79 µM. Also, the GI50 in the assay with HCT-15 is 3.35 µM; in the assay with MDA-MB-231 it was 2.17 µM; in the assay on HCC 2998, 4.19 µM; in the assay with UACC-62, 1.69 µM; in the assay with ACHN, 4.08 µM; in the assay with MDA-MB-435, 0.75 µM. Also, growth with SNB-75 was halved (GI50) at 0.63 µM. The Activity worked out at 22.7% in the assay with K562 [8]; 35.2% in the assay with K562 [9]; 42.1% in the assay with K562 [10]; 68.5% in the assay with K562 [4]; 12.7% with K562 [5]; 16.2% in the assay on K562 [12]. Besides, the Activity in the assay with K562 [13] worked out at 9.8%; with K562 [14] it was 18.7%.

The term GI50 denotes the concentration that inhibits growth by half. Read a low GI50 as greater sensitivity of the cells.
